Measurements reported in the EternaBench riboswitch data.

Test system: MS2 coat protein
Assay: apparent Kd, MS2 coat protein; higher = weaker binding; RNA-MaP array; FMN 200 µM where present
Procedure, shortened: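 The apparent Kd is the median of filtered binding-curve fits, one per cluster, to green signal normalised to red-channel RNA signal and control-cluster median Fmax. The clusters were on Illumina sequencing chips, and stalled E. coli RNA polymerase had transcribed the designs on them. Titration used SNAP-549-labelled MS2 coat protein from 0.7 or 1.5 nM, doubling to 3 µM, without and then with constant ligand, in 100 mM Tris-HCl pH 7.5, 80 mM KCl, 4 mM MgCl2, BSA, DTT, yeast tRNA and Tween-20.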

[1] = designed as: ON switch for flavin mononucleotide, no ligand
[2] = ligand present: flavin mononucleotide, designed as: ON switch for flavin mononucleotide
[3] = designed as: OFF switch for flavin mononucleotide, no ligand
[4] = ligand present: flavin mononucleotide, designed as: OFF switch for flavin mononucleotide

| Sequence | apparent Kd [1] | apparent Kd [2] | apparent Kd [3] | apparent Kd [4] |
| --- | --- | --- | --- | --- |
| GCACAUGGCAUAGGAUAUAGAACUUUACUUUAUAUAGGUAGUUACACUUAACUAGAAGGAUGUUACAUGAGGAUCACCCAUGUU | 0.0254 µM | 0.02 µM | – | – |
| UGUGUCUGUAGAGGAUAUCCGGGCGUUCGGCUAGGAGAAGGCUGCAACACAUGAGGAUCACCCAUGUAGGUUGUGUCUCUCUAC | – | – | 0.00505 µM | 0.00848 µM |
| GUGAAACAUGAGGAUCACCCAUGUGAGGAUAUGUUUUAGUACUGGAGACAGUACAUCUAUAGAAGGCACAAUGG | – | – | 0.0683 µM | 0.0891 µM |
| UUUGUACAUGAGGAUCACCCAUGUCAGGAUAUGUCAUCGCCGUCCGACGGCCGGCGUCACAGAAGGGACAUGCA | – | – | 0.0278 µM | 0.0781 µM |
| AUUGAUGUUGAGGAUAUGCUUUUAUUUAUAAUAGCAGAAGGCGAUACAUGAGGAUCACCCAUGUUCAUGGUAGU | – | – | 0.0622 µM | 0.067 µM |
| UAUUCAUACGAAGGAUAUGGUUACAUGAGGAUCACCCAUGUAUGUAUAUUGAUCUAGUUAUUUAACCAGAAGGUCGGGUGUAAA | – | – | 0.0573 µM | 0.0913 µM |
| CGCUACGUUUCGUAGCAGCUAGGUGAGGAUAUUCAAUUUUUCACAUGAGGAUCACCCAUGUAUGUGAAGAAGGCGCCUAGAAAC | 0.0108 µM | 0.00481 µM | – | – |
| GGUGCAUAUGAGAAGGUGAUCAUGAAACAUGAUCGAGGAUAUCAUGUAAACAUGAGGAUCACCCAUGUAUGGGAAUAUUGCACC | 0.0462 µM | 0.117 µM | – | – |
| UGUUGUAUUACAGGAUAUCUAUGAUUUUUUUUUAGAGAAGGGUAUUCACAUGAGGAUCACCCAUGUAUAUACGAGGAAGUUGUG | 0.0514 µM | 0.062 µM | – | – |
| CCACGGUAUGUAGGAUAUGCAUAGCAUUGCUAUGCAGAAGGACAUGAGGAUCACCCAUGUAUGUAUUCCAUACUAAUCCCGUGU | – | – | 0.00629 µM | 0.0059 µM |
| GUGCAUGUGCGAACUAACCCACAUGAGGAUCACCCAUGUAGGAGAAGGGUCCGGAGGUGCCGUGGACAGGAUAUCCUACGCCUG | – | – | 0.0232 µM | 0.0309 µM |
| GUCUCAGUUGGCUUCAAGGGCGGUCAGGAUAUGCUAACGUACAUGAGGAUCACCCAUGUCCAAGUGCAGAAGGGACAUACGCCA | 0.0626 µM | 0.00785 µM | – | – |
| AUACAACAUGAGGAUCACCCAUGUGAGGAUAUGCGAUACAUCAUCAUCAUCAUCAAUCGCAGAAGGCACAACAU | – | – | 0.0502 µM | 0.055 µM |
| AUGUUAGGAGGAUAUCGAUUUCAGGACAUGAGGAUCACCCAUGUACUAAAAGUCGUGGUUCGAGAAGGCCUAACUU | – | – | 0.0175 µM | 0.0235 µM |
| CCUUUGAAGAUCCUAGUUUUCGACAUGAGGAUCACCCAUGUGCAGGAUAUCGUGCCAGUGAUGUGCGAGAAGGGCAGUCUCUGC | – | – | 0.11 µM | 0.112 µM |
| CGUGCGUCGACAGGAUAUACAGAUUGGCUCCGGUACAUGAGGAUCACCCAUGUAGAAGGGUCACGCACGGAUAGUUCGAUAUUA | – | – | 0.00936 µM | 0.0431 µM |
| CCUGUGUGAGGAUAUGGUGUUAAAAAAAAAAAAUAGCUCCUCCAGAAGGCACAUGAGGAUCACCCAUGUCGUGG | – | – | 0.0335 µM | 0.0692 µM |
| GUGGCUGUUAGGCUUGCGUCGGCGACAGAAGGCCAACAUGAGGAUCACCCAUGUACAAAGACCAUGGAGGAUAUGUUGCCAAUG | 0.0582 µM | 0.00754 µM | – | – |
| CACAAUCUAUCUGAGGAUAUCAUGAAAAAAACAUGAGGAUCACCCAUGUGCAGGAAAACUGCAUAUGAGAAGGCAGAUAGAUUGC | 0.613 µM | 0.0291 µM | – | – |
| AGUGGACAUGAGGAUCACCCAUGUAUGCUGGCAUGAGGAUAUCCGAUUCGUUUCGACUAAGGAGAAGGCAUAGCCC | 0.0972 µM | 0.0313 µM | – | – |
| AAAACACAUGAGGAUCACCCAUGUAUCUGGACCAUAGGAUAUCCGCGCCCAAUAAGGUGUGGAGAAGGGUGAGCCC | 0.158 µM | 0.181 µM | – | – |
| CGCAUCUCCUCAAUUCCUUCACAUGAGGAUCACCCAUGUAGGGAGGAUAUGCAAGCCUAUUGGCGGCAGAAGGCCCUGCAAUGG | – | – | 0.0729 µM | 0.0674 µM |
| UCUUGUGUUGAGGAUAUGCGCCGGCUCGCUGGCGCAGAAGGCGGCACAUGAGGAUCACCCAUGUCAGUUCGCGU | – | – | 0.326 µM | 0.078 µM |
| GGGUGACAUGAGGAUCACCCAUGUCAGGAUAUGGGCUCGGGCUCGAAAGGGCUCGGGCUCAGAAGGGACUGCCC | – | – | 0.056 µM | 0.17 µM |
| GGGAGACAUGAGGAUCACCCAUGUGAAAACGUGUGAGGAUAUCAAUGGAAACCAUACUGUUGAGAAGGCACUUGUC | 0.118 µM | 0.0413 µM | – | – |
| GUCAGCUCGUGAGGAUAUACAUCACUGCUUCGGCAGUGUAUUAAAUCCACAUGAGGAUCACCCAUGUAGAAGGCACGAGCUGAU | – | – | 0.0167 µM | 0.031 µM |
| UUUGUGUCAGGAUAUGAGUCGUAGAACAAUAGUACUACGUCUCAGAAGGGACAUGAGGAUCACCCAUGUGCCUC | – | – | 0.0354 µM | 0.281 µM |
